# Experimental data gathered from unrelated publications.
# RPS6KA4 N-terminal kinase domain: Ribosomal protein S6 kinase alpha-4, N-terminal kinase domain (RPS6KA4, Homo sapiens, UniProt O75676)
# RPS6KA4 C-terminal kinase domain: Ribosomal protein S6 kinase alpha-4, C-terminal kinase domain (RPS6KA4, Homo sapiens, UniProt O75676)
# RPS6KA4: Ribosomal protein S6 kinase alpha-4 (RPS6KA4, Homo sapiens, UniProt O75676)
Structure (SMILES),target,assay,conditions,endpoint,value
Nc1ncnc2occ(-c3ccc(NC(=O)Nc4cc(C(F)(F)F)ccc4F)cc3)c12,RPS6KA4 N-terminal kinase domain,"cell-free assay, inhibitor",20 µM,remaining signal,2.1%
CC(=O)N1CCC(c2ccc(C(=O)NC(=N)N)cc2C(F)(F)F)CC1,RPS6KA4 C-terminal kinase domain,"cell-free assay, competition with immobilised ligand",1 µM,remaining binding,100%
CCOc1cc(-c2nncn2C)ccc1Nc1ncc2cc(C)nc(NCC(C)(C)C)c2n1,RPS6KA4,"enzyme activity, inhibitor, FRET",1 µM,inhibition,< 15%
Cc1ccc(C(=O)NCc2ccsc2)cc1C#Cc1cn(C(C)C)c2ncnc(N)c12,RPS6KA4,"enzyme activity, inhibitor",1 µM,activity vs control,107%
CCN(CC)c1ccc(C2=NNC(=O)CC2C)cc1[N+](=O)[O-] (stereo not shown),RPS6KA4,"enzyme activity, inhibitor",10 µM,remaining activity,82%
Cn1cncc1C1=CN(c2ncnc3[nH]cnc23)CCS1,RPS6KA4,"enzyme activity, inhibitor, radiometric",50 nM,inhibition,13.3%
O=C(N[C@H]1CCCCC/C=C\C2C[C@@]2(C(=O)O)NC(=O)[C@@H]2C[C@@H](Oc3ccncc3)CN2C1=O)OC1CCCC1 (stereo partly shown),RPS6KA4 N-terminal kinase domain,"binding, competition with immobilised ligand",1 µM,remaining binding,100%
CN(C)c1nccc(-c2cnn3ncccc23)n1,RPS6KA4 C-terminal kinase domain,"binding, competition with immobilised ligand",1 µM,remaining binding,84%
CC(C)CC(=O)N1CCc2nc(-c3ccc(Br)cc3)nc(N(C)Cc3ccccc3)c2C1,RPS6KA4 N-terminal kinase domain,"cell-free assay, competition with immobilised ligand",0.1 µM,remaining binding,74%
COc1cc2c(N3CCN(C(=O)Nc4ccc(OC(C)C)cc4)CC3)ncnc2cc1OCCCN1CCCCC1,RPS6KA4,cell-free assay,0.5 µM,remaining signal,120%
CC1CCCN1c1nccc(-c2cnn3ncccc23)n1 (stereo not shown),RPS6KA4 N-terminal kinase domain,"binding, competition with immobilised ligand",1 µM,remaining binding,99%
Cc1nc(C2CCN(C(=O)c3ccc(OC(F)(F)F)cc3N)CC2)c2ncc(N3CCN(C)CC3)cc2n1,RPS6KA4 N-terminal kinase domain,"cell-free assay, competition with immobilised ligand",1 µM,remaining binding,100%
CC/C(=N\NC(=O)NCc1cccc(O)c1)c1ccc(O)c(C)c1O,RPS6KA4,"enzyme activity, inhibitor",0.1 µM,inhibition,59.4%
CCC(=O)N[C@H]1CC[C@@H](C(=O)N(C)c2ccc(-c3nc4ccccc4o3)cc2)C1,RPS6KA4 N-terminal kinase domain,"cell-free assay, competition with immobilised ligand",1 µM,remaining binding,100%
O=C(Nc1cnn(-c2csc(C(=O)NC3COC3)c2)c1)Nc1c(F)cccc1Cl,RPS6KA4,"enzyme activity, inhibitor",5 µM,remaining activity,99.8%
O=C1NC(=O)c2cc(Nc3ccc(F)cc3)c(Nc3ccc(F)cc3)cc21,RPS6KA4,cell-free assay,0.5 µM,remaining signal,102%
Cc1cc(C)c(-n2ccn3nc(-c4cccnc4)cc23)cc1NC(=O)c1cc(C#N)cc(S(F)(F)(F)(F)F)c1,RPS6KA4 N-terminal kinase domain,"cell-free assay, competition with immobilised ligand",0.1 µM,remaining binding,100%
CCCCNc1ncc2c(-c3ccc(F)cc3)nn(C[C@H]3CC[C@H](N)CC3)c2n1,RPS6KA4 N-terminal kinase domain,"target engagement in cells, inhibitor, chemoproteomics",20 mM,inhibition,22%
COc1cc(Cl)c(C(=O)N[C@@H](CN[C@H]2CC[C@@H](N)CC2)Cc2ccc(C#N)cc2)cc1-c1ccc(CN[C@H](C)c2ccc(C)cc2)o1,RPS6KA4,"enzyme activity, inhibitor",1 µM,remaining activity,77%
CNC(=O)c1cc(Oc2ccc(NC(=O)Nc3ccc(Cl)c(C(F)(F)F)c3)cc2)ccn1,RPS6KA4,cell-free assay,0.5 µM,remaining signal,97.7%
CC(C)c1ccc(NC(=O)c2cccs2)c(-c2nc3ccccc3[nH]c2=O)c1,RPS6KA4,"enzyme activity, inhibitor",1 µM,activity vs control,96%
N[C@@H]1CCN(c2nccc(-c3cnn4ncccc34)n2)C1,RPS6KA4 N-terminal kinase domain,"binding, competition with immobilised ligand",1 µM,remaining binding,100%
CCS(=O)(=O)c1cc2cc(C[C@](O)(CC(C)(C)c3ccc(F)cc3C(N)=O)C(F)(F)F)[nH]c2cn1,RPS6KA4 C-terminal kinase domain,"cell-free assay, competition with immobilised ligand",1 µM,remaining binding,94%
Cc1cnc(NC2CCOCC2)nc1-n1cnc(C(=O)NC(CN)c2cc(F)cc(Cl)c2)c1 (stereo not shown),RPS6KA4,"enzyme activity, inhibitor, radiometric",1 µM,remaining activity,80%
Cc1ccc(C(=O)Nc2ccc(CN3CCN(C)CC3)c(C(F)(F)F)c2)cc1C#Cc1cnc2cccnn12,RPS6KA4,"enzyme activity, inhibitor",23.5 nM,activity vs control,100%
Cc1ccc(Nc2nccc(N(C)c3ccc4c(C)n(C)nc4c3)n2)cc1S(N)(=O)=O,RPS6KA4,"enzyme activity, inhibitor",0.5 µM,remaining activity,102%
O=C(Nc1cccnn1)N1CCC(=Cc2cccc(Oc3ccc(C(F)(F)F)cn3)c2)CC1,RPS6KA4 N-terminal kinase domain,"cell-free assay, competition with immobilised ligand",1 µM,remaining binding,98%
CC(C)(C)c1nc2c(s1)c1nc(N)ncc1c1ccc(NS(=O)(=O)c3c(F)cccc3F)c(F)c12,RPS6KA4,"enzyme activity, inhibitor, radiometric",1 µM,remaining activity,84%
C[C@H]1CCN(c2nccc(-c3cnn4ncccc34)n2)C1,RPS6KA4 N-terminal kinase domain,"binding, competition with immobilised ligand",1 µM,remaining binding,93%
O=C(Nc1cnn(-c2csc(C(=O)NC3COC3)c2)c1)Nc1ccccc1Cl,RPS6KA4,"enzyme activity, inhibitor",5 µM,remaining activity,90.7%
COc1cc2ncnc(Nc3ccc(Oc4ccccc4)c(C)c3C)c2cc1OC,RPS6KA4,"enzyme activity, inhibitor",1 µM,inhibition,-5%
